Measured values from ChEMBL document CHEMBL3576830, “Exploiting the Polypharmacology of ß-Carbolines to Disrupt O. volvulus Molting” (ACS Med Chem Lett, 2015).
Calls of active or inactive are those of the source. The rule behind the calls is not given here.

Key:
[1] = system: Onchocerca volvulus; test: Antionchocerciasis activity against L3 larval stage of Onchocerca volvulus assessed as prevention of L3 cuticle shedding at 100 uM treated for 24 hrs prior to complete medium and PBMC addition measured after 6 days by inverted microscopic analysis; format: functional, organism-based
Outline: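 O. volvulus L3 larvae in 2–3 wells, on average 5–10 larvae per well; read-out is percent molting across the wells.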

[2] = system: HEK-293T; test: Mitochondrial uncoupling activity in HEK293T/17 cells at 50 uM after 30 mins by TMRE staining-based fluorescence assay; format: functional, cell-based; conditions: Homo sapiens
Outline: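 HEK 293T/17 cells incubated with 50 μM compound, then stained with TMRE to detect mitochondrial membrane depolarization, read in a microplate fluorescence assay. Reported as mean fluorescence intensity ± SD (n = 3). Unstained cells served as negative control and 0.5% DMSO as positive control. CCCP served as reference protonophore.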

[3] = system: Onchocerca volvulus; test: Antionchocerciasis activity against L3 larval stage of Onchocerca volvulus assessed as inhibition of parasite molting at 10 uM treated for 24 hrs prior to complete medium and PBMC addition measured after 6 days by inverted microscopic analysis; format: functional
Outline: (§1)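 O. volvulus L3 larvae in wells, 2−3 wells per condition with on average 5−10 larvae each, exposed to inhibitor. Molting counted and expressed as percent molting.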

[4] = biological target: T1, Chitinase (Onchocerca volvulus, UniProt Q25615); test: Inhibition of L3 larval stage of Onchocerca volvulus chitinase using 4-methylumbelliferyl-N-N'-N''-beta-chitotrioside as substrate assessed as release of 4-methylumbelliferone measured for 10 mins by fluorescence assay
T1 sequence (Q25615 whole entry): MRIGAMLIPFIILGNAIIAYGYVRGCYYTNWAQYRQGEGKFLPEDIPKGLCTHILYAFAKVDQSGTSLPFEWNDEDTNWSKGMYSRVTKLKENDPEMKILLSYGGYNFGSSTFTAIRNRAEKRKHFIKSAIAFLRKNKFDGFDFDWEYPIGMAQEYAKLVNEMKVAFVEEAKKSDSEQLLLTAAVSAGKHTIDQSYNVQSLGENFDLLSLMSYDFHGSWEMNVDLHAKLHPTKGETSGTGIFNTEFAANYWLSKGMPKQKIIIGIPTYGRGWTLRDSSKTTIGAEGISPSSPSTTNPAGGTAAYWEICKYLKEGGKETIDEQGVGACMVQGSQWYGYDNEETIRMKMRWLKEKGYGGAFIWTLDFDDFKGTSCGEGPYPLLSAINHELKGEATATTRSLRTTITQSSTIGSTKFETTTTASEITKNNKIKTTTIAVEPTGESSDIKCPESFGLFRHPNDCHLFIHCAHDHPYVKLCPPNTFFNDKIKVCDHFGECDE

[5] = biological target: T2, Chitinase (Onchocerca volvulus) (UniProt Q25615); test: Inhibition of L3 larval stage of Onchocerca volvulus chitinase using 4-methylumbelliferyl-N-N'-N''-beta-chitotrioside as substrate assessed as release of 4-methylumbelliferone at 10 uM measured for 10 mins by fluorescence assay; format: tissue-based
T2 sequence (whole entry): T1 sequence (Q25615 whole entry)
Outline: (§2)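 OvCHT1 activity read by fluorescence, inhibitors tested at 10 and 5 μM.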

[6] = system: Entamoeba histolytica; test: Inhibition of Entamoeba histolytica chitinase using 4-methylumbelliferyl-N-N'-N''-beta-chitotrioside as substrate assessed as release of 4-methylumbelliferone at 10 uM measured for 10 mins by fluorescence assay
[7] = system: HEK-293T; test: Cytotoxicity against HEK293T/17 cells at 5 uM after 0.5 to 24 hrs by MTS assay; format: cell-based; conditions: human
[8] = system: Onchocerca volvulus; test: Antionchocerciasis activity against L3 larval stage of Onchocerca volvulus assessed as inhibition of parasite molting at 1 uM treated for 24 hrs prior to complete medium and PBMC addition measured after 6 days by inverted microscopic analysis; format: functional; outline: as §1
[9] = biological target: T3, Endochitinase (Brugia malayi) (UniProt P29030); test: Inhibition of Brugia malayi chitinase using 4-methylumbelliferyl-N-N'-N''-beta-chitotrioside as substrate assessed as release of 4-methylumbelliferone at 10 uM measured for 10 mins by fluorescence assay
T3 sequence (whole entry): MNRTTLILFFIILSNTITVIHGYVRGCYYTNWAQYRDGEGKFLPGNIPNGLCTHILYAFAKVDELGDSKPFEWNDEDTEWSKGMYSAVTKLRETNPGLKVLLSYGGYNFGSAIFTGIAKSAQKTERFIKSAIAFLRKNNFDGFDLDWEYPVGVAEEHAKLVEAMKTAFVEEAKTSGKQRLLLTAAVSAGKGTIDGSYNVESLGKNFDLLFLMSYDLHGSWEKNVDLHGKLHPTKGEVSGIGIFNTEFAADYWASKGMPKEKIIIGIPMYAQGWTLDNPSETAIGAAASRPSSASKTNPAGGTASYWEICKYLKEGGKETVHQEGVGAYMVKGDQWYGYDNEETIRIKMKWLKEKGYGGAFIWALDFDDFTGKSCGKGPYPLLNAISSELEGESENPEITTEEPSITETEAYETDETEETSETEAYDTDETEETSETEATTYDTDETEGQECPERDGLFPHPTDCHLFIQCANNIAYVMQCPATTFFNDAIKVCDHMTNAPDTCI

[10] = system: Caenorhabditis elegans; test: Drug uptake in late stage L4 Caenorhabditis elegans at 10 uM after 6 hrs by LC-MS analysis; format: ADME, organism-based; conditions: in vivo
Outline: (§3)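 Late-stage L4 C. elegans incubated 6 h with 10 μM inhibitor (equivalent to 2 nmol/mg worm). Worm homogenates quantified by LC−MS and also searched for metabolites (7-O-dealkylation, aromatic ring and N²-oxidation products). Uptake expressed as nmol/mg worm, mean ± SD, n = 3.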

[11] = system: Caenorhabditis elegans; test: Drug metabolism in late stage L4 Caenorhabditis elegans assessed as formation of 7-O-dealkylated, aromatic ring, and N2-oxidized metabolite at 10 uM after 6 hrs by LC-MS analysis; format: ADME, organism-based; conditions: in vivo; outline: as §3
[12] = system: Caenorhabditis elegans; test: Drug metabolism in late stage L4 Caenorhabditis elegans assessed as formation of 7-methoxy-1-methyl-9H-pyrido[3,4-b]indole at 10 uM after 6 hrs by LC-MS analysis; format: ADME, organism-based; conditions: in vivo; outline: as §3
[13] = system: Caenorhabditis elegans; test: Drug level in late stage L4 Caenorhabditis elegans treated with 2-(Cyclopropylmethyl)-7-methoxy-1-methyl-9H-pyrido[3,4-b]indol-2-ium bromide at 10 uM after 6 hrs by LC-MS analysis; format: ADME, organism-based; conditions: in vivo
Outline: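 Late-stage L4 C. elegans were exposed to 10 μM compound (equivalent to 2 nmol/mg worm) for 6 h. Worm homogenates were quantified by LC–MS and expressed as nmol/mg worm, mean ± SD, n = 3.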

[14] = biological target: T1, Chitinase; test: Competitive inhibition of L3 larval stage of Onchocerca volvulus chitinase using 4-methylumbelliferyl-N-N'-N''-beta-chitotrioside as substrate assessed as release of 4-methylumbelliferone measured for 10 mins by Dixon plot analysis
[15] = biological target: T2, Chitinase (Onchocerca volvulus); test: Inhibition of L3 larval stage of Onchocerca volvulus chitinase using 4-methylumbelliferyl-N-N'-N''-beta-chitotrioside as substrate assessed as release of 4-methylumbelliferone at 5 uM measured for 10 mins by fluorescence assay; outline: as §2

## Cc1nccc2c1[nH]c1ccccc12 [HARMAN]
[1]
  Activity: Active
[2]
  Activity: inactive
[3]
  inhibition: inactive
[4]
  IC50: 7.33 µM

## COc1ccc2c3ccnc(C)c3n(CC3CC3)c2c1
[5]
  inhibition: inactive

## Cc1c2[nH]c3ccccc3c2cc[n+]1C
[5]
  inhibition: inactive

## COc1ccc2c(c1)[nH]c1c(C)[n+](CC3CC3)ccc12.[Br-]
[2]
  Activity: Active
[3]
  inhibition: Active
[6]
  inhibition: inactive
[7]
  Activity: Non-toxic
[8]
  inhibition: inactive
[9]
  inhibition: inactive
[10]
  Drug uptake: 0.033 nmol/mg
[11]
  Drug metabolism: metabolite_notdetected
[4]
  IC50: 3.57 µM
[12]
  Drug metabolism: metabolite_detected

## CCNS(=O)(=O)c1ccc2[nH]c3cnccc3c2c1
[5]
  inhibition: inactive

## COc1ccc2c(c1)[nH]c1c(C)nccc12 [HARMINE]
[2]
  Activity: Active
[3]
  inhibition at 10 µM: 57%
[6]
  inhibition: inactive
[9]
  inhibition: inactive
[4]
  IC50: 7.06 µM
[13]
  Drug uptake: 0.052 nmol/mg
[14]
  Ki: 3.78 µM

## Cc1[nH]ccc2c1[nH]c1cc(=O)ccc12 [HARMOL]
[2]
  Activity: Active
[3]
  inhibition at 10 µM: 61%
[6]
  inhibition: inactive
[9]
  inhibition: inactive
[4]
  IC50: 7.08 µM

## COc1ccc2c(c1)[nH]c1c(C)[n+](Cc3ccc(Cl)cc3)ccc12.[Br-]
[2]
  Activity: Active
[3]
  inhibition: Active
[7]
  Activity: Non-toxic
[8]
  inhibition at 1 µM: 45%
[10]
  Drug uptake: 0.22 nmol/mg
[4]
  IC50: 3.49 µM

## N#CC(C#N)=NNc1cccc(Cl)c1
[2]
  Activity: Active

## Cc1c2[nH]c3ccccc3c2cc[n+]1CC1CC1
[15]
  inhibition: inactive

## O=S(=O)(Nc1ccc(Cl)cc1)c1ccc2[nH]c3cnccc3c2c1
[5]
  inhibition: inactive

## Cc1c2[nH]c3ccccc3c2cc[n+]1Cc1ccc(C(F)(F)F)cc1
[5]
  inhibition: inactive

## Cc1c2[nH]c3cc(OCc4ccc(Cl)cc4)ccc3c2cc[n+]1Cc1ccc(Cl)cc1.[Br-]
[2]
  Activity: Active
[3]
  inhibition: Active
[6]
  inhibition: Active
[7]
  Activity: Non-toxic
[8]
  inhibition at 1 µM: 27%
[9]
  inhibition: Active
[4]
  IC50: 1.43 µM
[14]
  Ki: 0.98 µM

## Cc1nccc2c3ccccc3n(Cc3ccc(Cl)cc3)c12
[5]
  inhibition: inactive

## Cc1nccc2c3ccccc3n(CC3CC3)c12
[15]
  inhibition: inactive

## Cc1nccc2c1[nH]c1cc(OCC3CC3)ccc12
[5]
  inhibition: inactive

## Cc1c2[nH]c3ccccc3c2cc[n+]1Cc1ccccc1
[5]
  inhibition: inactive

## Cc1nccc2c3ccc(OCc4ccc(Cl)cc4)cc3n(Cc3ccc(Cl)cc3)c12
[1]
  Activity: Active
[2]
  Activity: inactive
[3]
  inhibition: inactive
[6]
  inhibition: inactive
[9]
  inhibition: inactive
[4]
  IC50: 2.08 µM

## Cc1nccc2c1[nH]c1cc(OCc3ccc(Cl)cc3)ccc12
[5]
  inhibition: inactive

## Cc1nccc2c3ccccc3n(Cc3ccccc3)c12
[5]
  inhibition: inactive

## COc1ccc2c3ccnc(C)c3n(Cc3ccc(Cl)cc3)c2c1
[5]
  inhibition: inactive

## Cc1nccc2c3ccccc3n(C)c12
[5]
  inhibition: inactive

## Cc1ccc(NS(=O)(=O)c2ccc3[nH]c4cnccc4c3c2)cc1
[5]
  inhibition: inactive

## Cc1c2[nH]c3ccccc3c2cc[n+]1Cc1ccc(Cl)cc1
[15]
  inhibition: inactive

## c1ccc2c(c1)[nH]c1cnccc12 [NORHARMANE]
[1]
  Activity: Active
[2]
  Activity: inactive
[3]
  inhibition: inactive
[4]
  IC50: 8.46 µM

## O=S(=O)(NC1CCCC1)c1ccc2[nH]c3cnccc3c2c1
[5]
  inhibition: inactive

## O=S(=O)(Nc1ccccc1)c1ccc2[nH]c3cnccc3c2c1
[5]
  inhibition: inactive
